What was measured:
Format in all cases: functional, cell-based
HL-60 = test: Cytotoxicity against human HL60 cells incubated for 3 days by CellTiter-Glo luminescent assay; settings: HL-60, 72 h
Procedure, shortened: (§1)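 CellTiter-Glo viability read-out on leukemia cell lines. IC50 reported as the average of triplicates.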

KG-1 = test: Cytotoxicity against human KG1 cells incubated for 3 days by CellTiter-Glo luminescent assay; settings: KG-1, 72 h; procedure, shortened: as §1
Jurkat = test: Cytotoxicity against human Jurkat cells incubated for 3 days by CellTiter-Glo luminescent assay; settings: 72 h; procedure, shortened: as §1
NALM-6 = test: Cytotoxicity against human NALM6 cells incubated for 3 days by CellTiter-Glo luminescent assay; settings: NALM-6, 72 h; procedure, shortened: as §1

In the case of N#Cc1ccc(NC(=O)c2ccc(C(F)(F)F)cc2O)cc1, the IC50 (HL-60) is reported as 1030 nM and the IC50 (KG-1) is reported as 1440 nM.

O=C(Nc1cc(C(F)(F)F)cc(C(F)(F)F)c1)c1cc(Cl)c(-c2ccccc2)cc1O showed an IC50 (HL-60) of 790 nM, an IC50 (KG-1) of 430 nM and an IC50 (Jurkat) of 540 nM. For the same compound, the IC50 (NALM-6) was 560 nM.

Work on O=C(Nc1cccc(OC(F)(F)F)c1)c1cc(F)ccc1O yielded an IC50 (HL-60) of 730 nM, an IC50 (KG-1) of 830 nM and an IC50 (Jurkat) of 700 nM. It also gave an IC50 (NALM-6) of 1370 nM.

Work on N#Cc1ccc(NC(=O)c2ccc3cccnc3c2O)c(C#N)c1 yielded an IC50 (HL-60) of 890 nM, an IC50 (KG-1) of 3770 nM and an IC50 (Jurkat) of 270 nM. It also gave an IC50 (NALM-6) of 350 nM.

Compound O=C(Nc1ccc(C(F)(F)F)cc1)c1cc(Br)c(-c2ccccc2)cc1O has an IC50 (HL-60) of 540 nM, an IC50 (KG-1) of 400 nM and an IC50 (Jurkat) of 740 nM. It also gave an IC50 (NALM-6) of 1000 nM.

In the case of O=C(Nc1ccc(OC(F)(F)F)c(Cl)c1)c1ccc(C(F)(F)F)cc1O, the IC50 (HL-60) is reported as 380 nM, the IC50 (KG-1) is reported as 640 nM and the IC50 (Jurkat) is reported as 790 nM. The IC50 (NALM-6) was 950 nM.

Compound O=C(Nc1cc(F)cc(F)c1)c1ccc2cccnc2c1O has an IC50 (HL-60) of 510 nM, an IC50 (KG-1) of 3340 nM and an IC50 (Jurkat) of 430 nM. The IC50 (NALM-6) was 310 nM.

Work on O=C(Nc1ccc(Cl)c(C(F)(F)F)c1)c1cc(F)ccc1O yielded an IC50 (HL-60) of 600 nM, an IC50 (KG-1) of 540 nM and an IC50 (Jurkat) of 530 nM. It also gave an IC50 (NALM-6) of 970 nM.

O=C(Nc1cc(C(F)(F)F)cc(C(F)(F)F)c1)c1ccc(-c2ccccc2)cc1O was tested, and the IC50 (HL-60) was 1140 nM, the IC50 (KG-1) was 860 nM and the IC50 (Jurkat) was 1240 nM. For the same compound, the IC50 (NALM-6) was 1580 nM.

In the case of O=C(Nc1ccc(C(F)(F)F)cc1)c1ccc(C(F)(F)F)cc1O, the IC50 (HL-60) is reported as 380 nM, the IC50 (KG-1) is reported as 780 nM and the IC50 (Jurkat) is reported as 820 nM. For the same compound, the IC50 (NALM-6) was 1120 nM.

Work on N#Cc1ccc(NC(=O)c2cc(Cl)ccc2O)c(Cl)c1 yielded an IC50 (HL-60) of 500 nM, an IC50 (KG-1) of 860 nM and an IC50 (Jurkat) of 620 nM. It also gave an IC50 (NALM-6) of 730 nM.

In the case of N#Cc1ccc(NC(=O)c2cc(C(F)(F)F)ccc2O)cc1, the IC50 (HL-60) is reported as 3120 nM and the IC50 (KG-1) is reported as 4810 nM.

Compound N#Cc1ccc(NC(=O)c2ccc(Br)cc2O)cc1Cl has an IC50 (HL-60) of 440 nM, an IC50 (KG-1) of 960 nM and an IC50 (Jurkat) of 750 nM. For the same compound, the IC50 (NALM-6) was 920 nM.

Cc1ccc(C(=O)Nc2ccc(C#N)cc2)c(O)c1 was tested, and the IC50 (HL-60) was 2420 nM and the IC50 (KG-1) was 2560 nM.

In the case of N#Cc1ccc(NC(=O)c2cccc(F)c2O)cc1, the IC50 (HL-60) is reported as 5390 nM and the IC50 (KG-1) is reported as 9690 nM.

Cc1ccc(O)c(C(=O)Nc2ccc(C#N)cc2)c1 was tested, and the IC50 (HL-60) was 3920 nM and the IC50 (KG-1) was 3370 nM.

N#Cc1ccc(NC(=O)c2cc(-c3cccnc3)ccc2O)cc1 was tested, and the IC50 (HL-60) was 7960 nM and the IC50 (KG-1) was 8330 nM.

Compound O=C(Nc1ccc(Cl)cc1Cl)c1cc(F)ccc1O has an IC50 (HL-60) of 890 nM, an IC50 (KG-1) of 850 nM and an IC50 (Jurkat) of 880 nM. It also gave an IC50 (NALM-6) of 1620 nM.

O=C(Nc1ccc(Cl)cc1Cl)c1ccc2cccnc2c1O gave an IC50 (HL-60) of 610 nM, an IC50 (KG-1) of 3560 nM and an IC50 (Jurkat) of 430 nM. For the same compound, the IC50 (NALM-6) was 450 nM.

With O=C(Nc1cc(C(F)(F)F)cc(C(F)(F)F)c1)c1ccc(Br)cc1O the IC50 (HL-60) was 270 nM, the IC50 (KG-1) was 830 nM and the IC50 (Jurkat) was 930 nM. It also gave an IC50 (NALM-6) of 1200 nM.

N#Cc1ccc(NC(=O)c2ccc3ccccc3c2O)cc1 showed an IC50 (HL-60) of 3410 nM and an IC50 (KG-1) of 2720 nM.

O=C(Nc1ccc(Br)c(Cl)c1)c1cc(F)ccc1O gave an IC50 (HL-60) of 600 nM, an IC50 (KG-1) of 670 nM and an IC50 (Jurkat) of 860 nM. It also gave an IC50 (NALM-6) of 1250 nM.

N#Cc1ccc(NC(=O)c2ccccc2O)cc1 gave an IC50 (HL-60) of 4620 nM and an IC50 (KG-1) of 5370 nM.

With CN(C(=O)c1cc(F)ccc1O)c1ccc(C#N)cc1 the IC50 (HL-60) was over 10000 nM and the IC50 (KG-1) was over 10000 nM.

COc1cc2ccccc2cc1C(=O)Nc1ccc(C#N)cc1 was tested, and the IC50 (HL-60) was over 10000 nM and the IC50 (KG-1) was over 10000 nM.

With O=C(Nc1ccc(Cl)cc1)c1ccc2cccnc2c1O the IC50 (HL-60) was 630 nM, the IC50 (KG-1) was 3300 nM and the IC50 (Jurkat) was 510 nM. The IC50 (NALM-6) was 380 nM.

O=C(Nc1ccc(OC(F)(F)F)c(Cl)c1)c1cc(Cl)ccc1O was tested, and the IC50 (HL-60) was 450 nM, the IC50 (KG-1) was 460 nM and the IC50 (Jurkat) was 840 nM. It also gave an IC50 (NALM-6) of 1050 nM.

Compound N#Cc1ccc(NC(=O)c2ccc[nH]c2=O)cc1 has an IC50 (HL-60) of over 10000 nM and an IC50 (KG-1) of over 10000 nM.

For N#Cc1ccc(NC(=O)c2cc(Cc3ccccc3)ccc2O)cc1, the IC50 (HL-60) was 1740 nM and the IC50 (KG-1) was 1930 nM.

With N#Cc1ccc(Nc2n[nH]c3ccccc23)cc1 the IC50 (HL-60) was over 10000 nM and the IC50 (KG-1) was over 10000 nM.

With N#Cc1ccc2nc(-c3ccccc3O)[nH]c2c1 the IC50 (HL-60) was over 10000 nM and the IC50 (KG-1) was over 10000 nM.

N#Cc1ccc(NS(=O)(=O)c2cc(F)ccc2O)cc1 was tested, and the IC50 (HL-60) was over 10000 nM and the IC50 (KG-1) was over 10000 nM.

With Cc1cccc(C(=O)Nc2ccc(C#N)cc2)c1O the IC50 (HL-60) was over 10000 nM and the IC50 (KG-1) was 8980 nM.

Cc1cccc(O)c1C(=O)Nc1ccc(C#N)cc1 gave an IC50 (HL-60) of 6860 nM and an IC50 (KG-1) of 7940 nM.

N#Cc1ccc(NC(=O)c2cc(F)ccc2O)cc1 was tested, and the IC50 (HL-60) was 1420 nM and the IC50 (KG-1) was 2670 nM.

CC(=O)Oc1cc2ccccc2cc1C(=O)Nc1ccc(C#N)cc1 showed an IC50 (HL-60) of 1690 nM and an IC50 (KG-1) of 1700 nM.

For CS(=O)(=O)Nc1ccc(Cl)cc1C(=O)Nc1ccc(C#N)cc1, the IC50 (HL-60) was over 10000 nM and the IC50 (KG-1) was over 10000 nM.

For N#Cc1ccc(NC(=O)c2cc(Br)c3cccnc3c2O)cc1, the IC50 (HL-60) was 330 nM, the IC50 (Jurkat) was 230 nM and the IC50 (NALM-6) was 210 nM.

With N#Cc1ccc(NC(=O)c2c(O)cccc2F)cc1 the IC50 (HL-60) was over 10000 nM and the IC50 (KG-1) was over 10000 nM.
